The source of these data is publication PMC2532710 (Nucleic Acids Research, 2008).

The term IC50 denotes the point on the concentration scale where inhibition reaches its midpoint. The Kd is the concentration at which binding is half-saturated. A higher Kd goes with lower affinity.

The subject of data set [1] is HJ substrate. Put plainly: 2-AP fluorescence quenching, HJ substrate. The data set is classed as binding. The note with it: center of both HJ and replication forks. Summed up:
(§1)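 Substrates were annealed from oligos (boiled 5 min, slow-cooled), gel-purified on native 12% PAGE and quantified spectrophotometrically. After ≥10 min equilibration, emission was read at 330–430 nm (excitation 315 nm). Adenine-substituted spectra were subtracted, and fold decrease at 370 nm was taken versus no peptide.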

Data set [2] deals with replication fork substrates. The note with it: ref K. Kepple, Ph.D. Thesis, 2006; cited from earlier work.
The subject of data set [3] is HJ-4AP1. Put plainly: 2-AP fluorescence titration of additional peptides, HJ-4AP1. The format is binding. To be noted: 0.2 μM substrate, pH 7.8, 100 mM NaCl, 1.6% DMSO; peptide dimer 0.05-6.4 μM. A digest of the protocol: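 Test peptides (C-terminal amides, dissolved in DMSO) titrated as dimers at 0.05, 0.2, 0.8, 3.2 and 6.4 μM into 0.2 μM 2-AP-labelled HJ in 20 mM Tris-HCl pH 7.8, 100 mM NaCl, 1 mM EDTA, 1.6% DMSO at 24°C. Equilibrated ≥3 min with stirring. Excitation 315 nm, emission 365–375 nm. Adenine-substituted junction spectrum subtracted.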

Data set [4] concerns RecG helicase. The note with it: cited from earlier work.
Data set [5] has as its system protein-free HJ DNA. The note with it: cited from earlier work.
Data set [6] concerns RuvABC complex. To be noted: cited from earlier work.
Data set [7] concerns human RAD54 protein. The note with it: cited from earlier work.
Data set [8] deals with replication fork substrate. Put plainly: 2-AP fluorescence quenching, replication fork. The format is binding. To be noted: 2-AP fluorescence-based solution assay. A digest of the protocol: as §1
The test system of data set [9] is flayed duplex DNA. To be noted: cited from earlier work.
Data set [10] concerns central thymine bases of HJ. To be noted: bound to HJ; cited from earlier work.
Data set [11] concerns HJ substrate. Put plainly: dissociation from HJ. The data set is classed as binding.
Data set [12] has as its target protein-free HJ DNA. The data set can be described thus: peptide/RecG band shift assay on HJ. The data set is classed as binding. The note with it: 50 ng nonspecific dsDNA; data not shown.
Data set [13] deals with T1, RecG (Escherichia coli, UniProt P24230 1-693).
T1 sequence: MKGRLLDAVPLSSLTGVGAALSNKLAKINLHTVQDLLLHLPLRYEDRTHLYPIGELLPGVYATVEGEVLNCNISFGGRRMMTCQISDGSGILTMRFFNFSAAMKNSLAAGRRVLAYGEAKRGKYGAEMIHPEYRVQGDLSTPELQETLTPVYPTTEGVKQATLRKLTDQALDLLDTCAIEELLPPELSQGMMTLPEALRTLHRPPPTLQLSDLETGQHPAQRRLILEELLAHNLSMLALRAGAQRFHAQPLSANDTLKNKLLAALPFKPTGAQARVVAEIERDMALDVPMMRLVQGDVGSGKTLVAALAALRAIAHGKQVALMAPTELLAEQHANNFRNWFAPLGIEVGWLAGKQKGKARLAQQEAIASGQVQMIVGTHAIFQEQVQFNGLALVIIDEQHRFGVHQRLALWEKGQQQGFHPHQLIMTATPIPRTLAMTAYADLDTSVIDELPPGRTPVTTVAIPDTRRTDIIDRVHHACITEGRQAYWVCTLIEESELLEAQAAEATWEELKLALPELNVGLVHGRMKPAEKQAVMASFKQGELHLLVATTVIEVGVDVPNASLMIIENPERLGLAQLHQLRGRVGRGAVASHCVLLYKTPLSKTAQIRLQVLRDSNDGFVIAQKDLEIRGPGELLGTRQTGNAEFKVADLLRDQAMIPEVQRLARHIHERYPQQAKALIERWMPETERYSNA
The data set can be described thus: EMSA.

The target in data set [14] is T2, (WRWYCR)2 (synthetic).
T2 chain: WRWYCR
Put plainly: EMSA. For orientation: A gel shift assay detects complexes by their altered migration in electrophoresis.

For data set [15], the target named is T2, (WRWYCR)2. Put plainly: 2-AP fluorescence quenching.
Data set [16] has as its target T2, (WRWYCR)2. The data set can be described thus: 2-AP fluorescence quenching.
In data set [17] the target is T3, WKHYNY (synthetic).
T3 chain: WKHYNY
The data set can be described thus: 2-AP fluorescence quenching.

For data set [18], the target named is T4, (KWWCRW)2 (synthetic).
T4 chain: KWWCRW
Put plainly: 2-AP fluorescence quenching.

For the molecule (KWWCRW)2 (disulfide), the “quenching of 2-AP in the center of HJ and replication forks” value in [1] is given as “quench the fluorescence of 2-AP bases”. Also, the “binding to replication forks by band shift” value in data set [2] was “unable to detect binding”. In addition, in data set [3], the “2-AP quenching / interaction with 4AP1 in HJ” value is on record as “interacts with 4AP1 in the HJ substrate”. The “inhibition of unwinding of branched DNA substrates by RecG” value in data set [4] was “inhibit unwinding of branched DNA substrates”. Also, the “binding to free HJ DNA” value in data set [5] was “bind specifically to free HJ DNA”. In addition, in data set [5] (data not shown), the “potency relative to (WRWYCR)2” value was “nearly as potent as (WRWYCR)2”. The “binding to protein-free junctions” value in data set [5] (gel shift and footprinting assays, data not shown) was “binds to protein-free junctions”. In data set [6], the “inhibition of HJ resolution by RuvABC” value was “inhibit”. Also, the IC50 in data set [6] (read-out: IC50, RuvABC) was ~50 nM. For the same molecule, in data set [7], the “inhibition of D-loop unwinding activity” value is given as “inhibit the D-loop unwinding activity”.
Regarding KWWCRW, in data set [8], the “binding to replication fork-like substrates” value is on record as “bind to replication fork-like substrates”.
In the case of WRWYCR, the “binding to replication fork-like substrates” value in [8] is listed as “bind to replication fork-like substrates”.

B1: RecG: monomeric RecG helicase of Escherichia coli (protein, UniProt P24230 1-693, looked up)
ATP-dependent DNA helicase …: MKGRLLDAVPLSSLTGVGAALSNKLAKINLHTVQDLLLHLPLRYEDRTHLYPIGELLPGVYATVEGEVLNCNISFGGRRMMTCQISDGSGILTMRFFNFSAAMKNSLAAGRRVLAYGEAKRGKYGAEMIHPEYRVQGDLSTPELQETLTPVYPTTEGVKQATLRKLTDQALDLLDTCAIEELLPPELSQGMMTLPEALRTLHRPPPTLQLSDLETGQHPAQRRLILEELLAHNLSMLALRAGAQRFHAQPLSANDTLKNKLLAALPFKPTGAQARVVAEIERDMALDVPMMRLVQGDVGSGKTLVAALAALRAIAHGKQVALMAPTELLAEQHANNFRNWFAPLGIEVGWLAGKQKGKARLAQQEAIASGQVQMIVGTHAIFQEQVQFNGLALVIIDEQHRFGVHQRLALWEKGQQQGFHPHQLIMTATPIPRTLAMTAYADLDTSVIDELPPGRTPVTTVAIPDTRRTDIIDRVHHACITEGRQAYWVCTLIEESELLEAQAAEATWEELKLALPELNVGLVHGRMKPAEKQAVMASFKQGELHLLVATTVIEVGVDVPNASLMIIENPERLGLAQLHQLRGRVGRGAVASHCVLLYKTPLSKTAQIRLQVLRDSNDGFVIAQKDLEIRGPGELLGTRQTGNAEFKVADLLRDQAMIPEVQRLARHIHERYPQQAKALIERWMPETERYSNA
Turning to B1, the “fold lower affinity for flayed DNA than HJ” value in data set [9] is ≤ 100 fold. Moreover, in [10], the “increase in KMnO4 sensitivity of central thymine bases” value is ~2 fold. The “time for half of bound RecG to dissociate” value in data set [11] (0.02 μM RecG, 1 nM labeled HJ, 0.2 μM unlabeled HJ, 4°C) stood at 25 min. Also, the “dissociation faster than peptide complex” value in [11] (RecG/HJ vs (WRWYCR)2/HJ) is given as ~2 X. The “Kd of RecG by gel mobility shift relative to peptide” value in data set [12] was “very similar”.

B2: HJ (oligos 1-4) (structured_DNA)
DNA 1: CGCGGTACGGCCGGAAGCCTGCTTTTTTATACAAGCTTAACTCCC
DNA 2: GGGAGTTAAGCTTGTATAAATGAGGTACTGTTAGGAATTCTCCAAGTGACTACGG
DNA 3: CCGTAGTCACTTGGAGAATTCCTAACAGTACCTCATTTATACCTGCAGCCGACGC
DNA 4: GCGTCGGCTGCAGGTATAAAAAAGCAGGCTTCCGGCCGTACCGCG
For B2, the binding result in data set [13] is “binds”. Besides, in [14], the dissociation constant Kd was 12.5 nM.

B3: Fork-4AP2 (complete fork) (structured_DNA)
DNA 1: CGCGGTACGGCCGGAAGCCTGGTTTACAATGCAAGCTTGACTGGCAGCCC
DNA 2: GCGTCGAGTCGGCTGCAGAGGTATAAAACCAGGCTTCCGGCCGTACCGCG
DNA 3: GGGCTGCCAGTCAAGCTTGCATTGT
DNA 4: TATACCTCTGCAGCCGACTCGACGC
modifications: one A of strand 4 is 2-aminopurine (AP2; underline lost)
For the molecule B3, the Kd in [15] was 63.5 ± 12 nM. The binding signal in data set [16] was 2 fold quenching (max).

B4: Lead-4AP2 (leading strand fork) (structured_DNA)
DNA 1: CGCGGTACGGCCGGAAGCCTGGTTTACAATGCAAGCTTGACTGGCAGCCC
DNA 2: GCGTCGAGTCGGCTGCAGAGGTATAAAACCAGGCTTCCGGCCGTACCGCG
DNA 3: GGGCTGCCAGTCAAGCTTGCATTGT
modifications: one A of strand 4 is 2-aminopurine (AP2; underline lost)
B4 returned an equilibrium dissociation constant (Kd) in data set [15] of 132 ± 32.8 nM.

B5: HJ-4AP1 (structured_DNA)
DNA 1: CGCGGTACGGCCGGAAGCCTGGTTTACAATGCAAGCTTGACTGGCAGCCC
DNA 2: GGGCTGCCAGTCAAGCTTGCATTGTTGGAGGTACTGTTAGGAATTCTCCAAGTGACTCGG
DNA 3: CCGAGTCACTTGGAGAATTCCTAACAGTACCTCCATATACCTCTGCAGCCGACTCGACGC
DNA 4: GCGTCGAGTCGGCTGCAGAGGTATAAAACCAGGCTTCCGGCCGTACCGCG
modifications: one A of strand 4 is 2-aminopurine (AP1; underline lost)
As to B5, the binding result is on record as “no binding” in data set [17] and “binds” in [18].

B6: HJ-4AP2 (structured_DNA)
DNA 1: CGCGGTACGGCCGGAAGCCTGGTTTACAATGCAAGCTTGACTGGCAGCCC
DNA 2: GGGCTGCCAGTCAAGCTTGCATTGTTGGAGGTACTGTTAGGAATTCTCCAAGTGACTCGG
DNA 3: CCGAGTCACTTGGAGAATTCCTAACAGTACCTCCATATACCTCTGCAGCCGACTCGACGC
DNA 4: GCGTCGAGTCGGCTGCAGAGGTATAAAACCAGGCTTCCGGCCGTACCGCG
modifications: one A near junction center of strand 4 is 2-aminopurine (AP2; underline lost)
As for B6, the equilibrium dissociation constant (Kd) in data set [15] stood at 14.3 ± 3.2 nM.

B7: Oligo (strand 4 AP2) (ssDNA)
DNA: GCGTCGAGTCGGCTGCAGAGGTATAAAACCAGGCTTCCGGCCGTACCGCG
modifications: one A is 2-aminopurine (AP2; underline lost)
B7: the Kd in data set [15] came to 731 ± 134 nM.

B8: Flayed-4AP2 (structured_DNA)
DNA 1: CGCGGTACGGCCGGAAGCCTGGTTTACAATGCAAGCTTGACTGGCAGCCC
DNA 2: GCGTCGAGTCGGCTGCAGAGGTATAAAACCAGGCTTCCGGCCGTACCGCG
modifications: one A of strand 4 is 2-aminopurine (AP2; underline lost)
Molecule B8 came in with a dissociation constant Kd in data set [15] of 628 ± 107 nM.

B9: Lag-4AP2 (lagging strand fork) (structured_DNA)
DNA 1: CGCGGTACGGCCGGAAGCCTGGTTTACAATGCAAGCTTGACTGGCAGCCC
DNA 2: GCGTCGAGTCGGCTGCAGAGGTATAAAACCAGGCTTCCGGCCGTACCGCG
DNA 3: TATACCTCTGCAGCCGACTCGACGC
modifications: one A of strand 4 is 2-aminopurine (AP2; underline lost)
In turn, B9 returned a Kd in [15] of 79.2 ± 17.3 nM.
